Experimental data from ChEMBL document CHEMBL3098049, “Concise synthesis and biological evaluation of 2-Aroyl-5-amino benzo[b]thiophene derivatives as a novel class of potent antimitotic agents” (J Med Chem, 2013).
Active and inactive are the calls of the source. The calls are words filed in the database; no cut-off is given here.

Tests used:
HeLa [1] = experiment: Effect on cyclin B protein expression in human HeLa cells at 10 to 100 nM after 24 to 48 hrs by Western blot analysis; type: functional, cell-based
Method in brief: (§1)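 HeLa cultures treated 24 or 48 h, washed in cold PBS, lysed 30 min at 0 °C, clarified at 15000g. 20 μg protein run on 7.5−15% gradient SDS-PAGE and blotted to PVDF. Primary antibodies 2 h at room temperature, peroxidase secondary 60 min, ECL detection. Membranes stripped and reprobed for β-actin as loading control.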

HeLa [2] = experiment: Cell cycle arrest in human HeLa cells assessed as reduction in S phase up to 60 nM after 24 hrs by propidium iodide staining-based flow cytometric analysis; type: functional
Method in brief: (§2)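 HeLa cells (5 × 10⁵) treated for 24 h. Harvested, fixed in 70% ethanol chilled to 0 °C, then suspended in RNase with 0.1% Triton X-100. DNA stained with PI, analysed by flow cytometry as DNA-content histograms. Mean of three independent experiments.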

HeLa [3] = experiment: Cell cycle arrest in human HeLa cells assessed as accumulation at G2/M phase after 24 hrs by propidium iodide staining-based flow cytometric analysis; type: functional; method in brief: as §2
Tubulin (Homo sapiens) = Tubulin (Homo sapiens) (UniProt P68371+Q9H4B7+P0DPH7+P68366+Q13509+Q71U36+P04350+Q3ZCM7+P07437+P68363+Q9BQE3+Q6PEY2+Q13885+Q9BVA1+Q9BUF5); experiment: Displacement of [3H]-colchicine from tubulin (unknown origin) at 1 uM after 10 mins relative to control; type: protein-complex assay
HeLa [4] = experiment: Cell cycle arrest in human HeLa cells assessed as accumulation at G2/M phase at 15 to 30 nM after 24 hrs by propidium iodide staining-based flow cytometric analysis relative to control; type: functional; method in brief: as §2
[5] = Cytotoxicity against human CEM/0 cells assessed as growth inhibition after 48 hrs by coulter counting analysis; type: functional, cell-based; settings: CCRF-CEM
[6] = Cytotoxicity against mouse FM3A/0 cells assessed as growth inhibition after 48 hrs by coulter counting analysis; type: functional, cell-based; settings: FM3A/0, 48 h
Jurkat = experiment: Cell cycle arrest in human Jurkat cells assessed as accumulation at G2/M phase at 10 nM after 24 hrs by propidium iodide staining-based flow cytometric analysis; type: functional
Method in brief: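 Jurkat cells treated for 24 h, fixed, PI-labelled and analysed by flow cytometry for cell-cycle phase distribution. Mean of three independent experiments.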

HeLa [7] = experiment: Cell cycle arrest in human HeLa cells assessed as accumulation at G2/M phase at 10 nM after 24 hrs by propidium iodide staining-based flow cytometric analysis; type: functional; method in brief: as §2
[8] = Selectivity ratio of IC50 for HUVEC to IC50 for mouse FM3A/0 cells; type: ADME, cell-based; settings: HUVEC and FM3A/0 cells, read-out: Ratio IC50
[9] = Selectivity ratio of IC50 for HUVEC to IC50 for human Molt4/C8 cells; type: ADME, cell-based; settings: HUVEC and Molt4/C8 cells, read-out: Ratio IC50
[10] = Selectivity ratio of IC50 for HUVEC to IC50 for mouse L1210 cells; type: ADME, cell-based; settings: HUVEC and L1210 cells, read-out: Ratio IC50
Mus musculus = experiment: Toxicity in Balb/c-nu mouse xenografted with human MNNG-HOS cells assessed as change in body weight at 50 mg/kg, ip administered once every 3 days for 9 days measured after day 18; type: organism-based; design: dose 50 mg/kg, route intraperitoneal; settings: in vivo
Method in brief: (§3)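 MNNG/HOS osteosarcoma cells grown to exponential phase, suspended in FBS-free MEM (10⁷ cells/mL), 0.1 mL injected into back hypodermis of nude mice. At ~100 mm³, 12 mice randomised to three groups (vehicle, CA-4P in isotonic saline, test in 5% DMSO/olive oil). 50 mg/kg ip at 0.01 mL/g on days 0, 3, 6, 9. Tumour volume and body weight tracked; tumours excised and weighed day 18; […].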

MNNG-HOS [11] = experiment: Antitumor activity against human MNNG-HOS cells xenografted in Balb/c-nu mouse assessed as reduction in tumor weight at 50 mg/kg, ip administered once every 3 days for 9 days measured after day 18; type: functional, organism-based; design: dose 50 mg/kg; settings: HOS-TE85; method in brief: as §3
MNNG-HOS [12] = experiment: Antitumor activity against human MNNG-HOS cells xenografted in Balb/c-nu mouse assessed as tumor growth inhibition at 50 mg/kg, ip measured on day 18 relative to vehicle-treated control; type: functional; settings: HOS-TE85, ip, 432 h, route intraperitoneal, read-out: TGI; method in brief: as §3
MNNG-HOS [13] = experiment: Cytotoxicity against human MNNG-HOS cells; type: functional, cell-based; settings: HOS-TE85
HeLa [14] = experiment: Downregulation of Xiap protein expression in human HeLa cells at 10 to 100 nM after 24 to 48 hrs by Western blot analysis; type: functional, cell-based; method in brief: as §1
HeLa [15] = experiment: Downregulation of Bcl-2 protein expression in human HeLa cells at 10 to 100 nM after 24 to 48 hrs by Western blot analysis; type: functional, cell-based; method in brief: as §1
HeLa [16] = experiment: Induction of apoptosis in human HeLa cells assessed as PARP cleavage at 10 nM after 24 hrs by Western blot analysis; type: functional, cell-based; method in brief: as §1
HeLa [17] = experiment: Induction of apoptosis in human HeLa cells assessed as caspase-3 cleavage at 10 to 100 nM after 24 to 48 hrs by Western blot analysis; type: functional, cell-based; method in brief: as §1
HeLa [18] = experiment: Induction of mitochondrial membrane depolarization in human HeLa cells at 15 to 250 nM by JC-1 staining-based fluorescence assay; type: functional, cell-based; settings: TDE = time-dependent effect
Method in brief: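 HeLa cells treated 24 or 48 h, then stained with JC-1. Cells with depolarised mitochondria quantified by flow cytometry. Mean of three independent experiments.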

HeLa [19] = experiment: Induction of mitochondrial ROS generation in human HeLa cells after 24 to 48 hrs by H2-DCFDA staining-based flow cytometric analysis; type: functional, cell-based
Method in brief: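 HeLa cells incubated 24 or 48 h with compound, stained with H₂-DCFDA, and intracellular ROS measured by flow cytometry. Mean of three independent experiments.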

HeLa [20] = experiment: Induction of apoptosis in human HeLa cells at 15 nM after 24 to 48 hrs by annexin-V-FITC/propidium iodide staining-based flow cytometric analysis; type: functional, cell-based
Method in brief: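 HeLa cells treated 24 or 48 h, stained with annexin-V-FITC and PI, analysed by flow cytometry. Excitation 488 nm; emission 525 nm for FITC, 585 nm for PI. Gating separates live, early apoptotic, late apoptotic and necrotic cells. Mean of three independent experiments.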

For `COc1cc(C(=O)c2cc3cc(N)cc(OC)c3s2)cc(OC)c1OC`, the Activity (HeLa [1]) was “inactive”, the Activity (HeLa [2]) was “Active” and the Activity (HeLa [3]) was “Dose-dependent effect”. It also gave an inhibition (Tubulin (Homo sapiens)) of 89%, an Activity (HeLa [4]) of over 80% and an IC50 [5] of 4.1 nM. The IC50 [6] was 12 nM, the Activity (Jurkat) was “Active” and the Activity (HeLa [7]) was “Active”. It also gave a selectivity ratio [8] of 460, a selectivity ratio [9] of 460 and a selectivity ratio [10] of 460. For the same molecule, the Activity (Mus musculus) was “Non-toxic”, the Activity (MNNG-HOS [11]) was “Active” and the inhibition in vivo at 50 mg/kg (MNNG-HOS [12]) was 62%. For the same molecule, the IC50 (MNNG-HOS [13]) was 1 nM, the Activity (HeLa [14]) was “Active” and the Activity (HeLa [15]) was “Active”. The Activity (HeLa [16]) was “Active”, the Activity (HeLa [17]) was “Active” and the Activity (HeLa [18]) was “tde”. The Activity (HeLa [19]) was “Dose-dependent effect” and the Activity (HeLa [20]) was “Active”.
